Test results as given in article PMC9482816 (Journal of medicinal chemistry, 2022).
Entries after “also recorded” stand apart in the source; their conditions may differ.

Columns and labels:
[1] = tested on: H3K9me2 level in K562 cells; assay: Western blot analysis for H3K9me2 in K562 cells; type: cell-based; settings: treated for 48 h
[2] = tested on: H3K9me2 level in MDA-MB-231 cells; assay: Western blot analysis for H3K9me2 in MDA-MB-231 cells; type: cell-based; settings: 0.2, 1, or 5 μM for 24, 48, or 72 h
G9a [3] = biological target: T1, G9a (Homo sapiens, UniProt Q96KQ7); assay: Radioactivity-based scintillation proximity biochemical assay, G9a; settings: preincubation 5, 15, 45 min
T1 sequence (Q96KQ7 1-1210): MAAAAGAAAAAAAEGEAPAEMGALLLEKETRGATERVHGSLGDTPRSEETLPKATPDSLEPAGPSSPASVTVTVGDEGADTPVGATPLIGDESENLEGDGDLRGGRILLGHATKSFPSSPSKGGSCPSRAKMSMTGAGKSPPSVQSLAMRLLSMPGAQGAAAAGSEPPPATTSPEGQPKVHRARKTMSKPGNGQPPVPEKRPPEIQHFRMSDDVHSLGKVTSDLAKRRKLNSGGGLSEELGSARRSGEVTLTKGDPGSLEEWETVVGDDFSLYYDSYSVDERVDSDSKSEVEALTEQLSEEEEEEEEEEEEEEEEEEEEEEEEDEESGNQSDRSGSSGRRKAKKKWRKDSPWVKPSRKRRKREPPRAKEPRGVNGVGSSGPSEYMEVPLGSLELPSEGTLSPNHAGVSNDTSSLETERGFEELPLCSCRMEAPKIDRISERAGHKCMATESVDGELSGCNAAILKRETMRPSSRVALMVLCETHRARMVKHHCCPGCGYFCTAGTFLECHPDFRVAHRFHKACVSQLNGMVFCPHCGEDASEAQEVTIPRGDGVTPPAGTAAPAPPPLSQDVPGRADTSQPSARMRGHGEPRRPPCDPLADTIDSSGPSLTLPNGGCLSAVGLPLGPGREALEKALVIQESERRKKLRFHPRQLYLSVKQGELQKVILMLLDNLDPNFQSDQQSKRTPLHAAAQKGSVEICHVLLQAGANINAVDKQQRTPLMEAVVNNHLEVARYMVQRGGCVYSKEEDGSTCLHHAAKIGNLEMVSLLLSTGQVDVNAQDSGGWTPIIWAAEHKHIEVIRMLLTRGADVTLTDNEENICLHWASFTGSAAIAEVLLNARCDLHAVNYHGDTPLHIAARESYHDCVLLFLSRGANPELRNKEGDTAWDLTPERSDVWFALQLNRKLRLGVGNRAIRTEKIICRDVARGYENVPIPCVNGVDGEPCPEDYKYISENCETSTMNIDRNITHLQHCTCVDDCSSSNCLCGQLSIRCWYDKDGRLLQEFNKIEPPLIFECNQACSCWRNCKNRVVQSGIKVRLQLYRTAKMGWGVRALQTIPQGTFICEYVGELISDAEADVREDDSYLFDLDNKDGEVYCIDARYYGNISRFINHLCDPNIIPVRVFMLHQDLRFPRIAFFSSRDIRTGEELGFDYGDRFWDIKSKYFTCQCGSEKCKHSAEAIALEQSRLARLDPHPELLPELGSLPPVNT
How it was run: (§1)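 Tritiated methyl transfer from SAM to H3 peptide, read by scintillation proximity. Enzymes are recombinant human catalytic domains: G9a (913–1193) and GLP (982–1266), each at 5 nM. Substrate is H3 peptide at 0.05 μM and SAM cofactor at 1 μM. Test compound is preincubated with enzyme for 5, 15 or 45 min. Run by a contract lab in four replicates.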

G9a [4] = biological target: T2, G9a (Homo sapiens, UniProt Q96KQ7); assay: Mass spectrometry based analysis of G9a-inhibitor adduct formation; type: binding; settings: for covalent modification of G9a (MS-based analysis, in words): after 1 h of incubation
T2 sequence (Q96KQ7 913-1193): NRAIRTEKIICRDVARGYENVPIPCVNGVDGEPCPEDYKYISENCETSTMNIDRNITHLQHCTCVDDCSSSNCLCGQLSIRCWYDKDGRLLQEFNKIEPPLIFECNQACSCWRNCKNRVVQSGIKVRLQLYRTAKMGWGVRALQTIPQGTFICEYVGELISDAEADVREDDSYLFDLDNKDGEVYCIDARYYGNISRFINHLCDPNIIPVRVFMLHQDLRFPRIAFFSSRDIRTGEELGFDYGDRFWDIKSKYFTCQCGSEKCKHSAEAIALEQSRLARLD
How it was run: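 Purified human G9a catalytic domain (residues 913–1193), 5 μM in 50 mM Tris-HCl pH 7.5, 150 mM NaCl, incubated 1 h at room temperature with 50 μM test compound or DMSO. Intact protein analysed by electrospray LC/TOF mass spectrometry. Protein–inhibitor adduct quantified from the mass shift over unmodified G9a (34 314 Da).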

GLP [5] = biological target: T3, GLP (Homo sapiens, UniProt Q9H9B1); assay: Radioactivity-based scintillation proximity biochemical assay, GLP; settings: preincubation 5, 15, 45 min
T3 sequence (Q9H9B1 1-1298): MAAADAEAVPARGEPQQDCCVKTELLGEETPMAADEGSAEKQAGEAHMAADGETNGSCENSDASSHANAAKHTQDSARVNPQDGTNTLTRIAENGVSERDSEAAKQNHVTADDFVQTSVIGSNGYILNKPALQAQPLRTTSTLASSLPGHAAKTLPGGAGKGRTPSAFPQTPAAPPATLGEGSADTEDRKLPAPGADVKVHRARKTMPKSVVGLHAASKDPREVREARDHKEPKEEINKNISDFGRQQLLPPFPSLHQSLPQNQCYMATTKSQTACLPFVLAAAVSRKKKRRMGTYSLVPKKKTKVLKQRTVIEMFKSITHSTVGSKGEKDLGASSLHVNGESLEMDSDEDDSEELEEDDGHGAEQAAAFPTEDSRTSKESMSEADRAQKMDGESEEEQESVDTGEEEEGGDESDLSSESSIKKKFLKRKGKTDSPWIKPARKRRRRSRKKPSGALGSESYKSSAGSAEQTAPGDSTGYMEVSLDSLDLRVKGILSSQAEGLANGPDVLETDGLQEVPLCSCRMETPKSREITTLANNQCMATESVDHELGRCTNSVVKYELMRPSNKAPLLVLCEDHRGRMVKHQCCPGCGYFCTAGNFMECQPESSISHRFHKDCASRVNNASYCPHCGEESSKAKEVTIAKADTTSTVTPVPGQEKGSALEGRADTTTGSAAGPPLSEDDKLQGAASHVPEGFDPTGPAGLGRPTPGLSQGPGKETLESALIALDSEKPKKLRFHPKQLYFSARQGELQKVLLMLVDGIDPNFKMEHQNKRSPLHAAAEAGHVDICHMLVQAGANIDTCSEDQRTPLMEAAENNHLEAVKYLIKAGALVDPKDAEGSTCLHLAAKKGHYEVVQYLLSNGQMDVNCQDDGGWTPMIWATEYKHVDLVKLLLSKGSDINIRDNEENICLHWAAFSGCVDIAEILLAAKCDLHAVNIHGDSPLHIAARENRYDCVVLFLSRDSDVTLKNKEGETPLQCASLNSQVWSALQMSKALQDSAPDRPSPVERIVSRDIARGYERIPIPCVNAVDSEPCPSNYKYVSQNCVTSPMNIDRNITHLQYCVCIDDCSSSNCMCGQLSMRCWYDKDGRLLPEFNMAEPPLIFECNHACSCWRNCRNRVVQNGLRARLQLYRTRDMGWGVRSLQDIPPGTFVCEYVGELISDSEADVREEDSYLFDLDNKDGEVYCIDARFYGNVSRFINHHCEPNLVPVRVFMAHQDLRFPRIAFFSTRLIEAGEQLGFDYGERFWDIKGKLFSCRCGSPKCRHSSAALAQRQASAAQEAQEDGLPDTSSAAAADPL
How it was run: as §1

MDA-MB-231 cells = assay: Cytotoxicity assay; type: cell-based; settings: 3 days, CCK-8 (Figure S2)
How it was run: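 MDA-MB-231 cells are seeded at 1 × 10^4 cells per well and exposed to test compound at various concentrations for 3 days. Viability is read with CCK-8 following the kit protocol. Values are plotted from triplicate experiments.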

GLP [6] = biological target: T4, GLP (Homo sapiens, UniProt Q9H9B1); assay: Isothermal titration calorimetry; type: binding; settings: ITC
T4 sequence (Q9H9B1 982-1266): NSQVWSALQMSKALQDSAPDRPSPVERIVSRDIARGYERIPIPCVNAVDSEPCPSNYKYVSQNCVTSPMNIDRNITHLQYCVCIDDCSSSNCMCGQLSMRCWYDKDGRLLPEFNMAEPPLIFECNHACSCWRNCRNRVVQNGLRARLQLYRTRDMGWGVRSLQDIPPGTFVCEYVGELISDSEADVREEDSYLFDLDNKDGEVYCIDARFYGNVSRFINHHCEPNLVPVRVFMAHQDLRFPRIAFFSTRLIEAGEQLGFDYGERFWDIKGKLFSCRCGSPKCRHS

[7] = tested on: 21 other methyltransferases (PKMTs and PRMTs); assay: Selectivity assays against other methyltransferases; type: biochemical; settings: compound at 1 μM; any of the 21 enzymes
How it was run: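 Radioactivity-based scintillation proximity format that follows transfer of the 3H-labelled methyl group from SAM to substrate. Test compound at 1 μM, run in duplicate against each methyltransferase. Inhibition expressed as percentage of control enzyme activity.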

Compound | reduction of H3K9me2 level in K562 cells [1] | reduction of H3K9me2 level in MDA-MB-231 cells [2] | inhibition of G9a compared to GLP (G9a [3]) | inhibitory activity against G9a with preincubation time (G9a [3]) | rate of G9a adduct formation compared to GLP adduct (G9a [4]; mass spectrometry, 0-120 min, 5 μM G9a or GLP, 50 μM compound) | inhibitory activity against GLP with preincubation time (GLP [5]) | inhibition of cell growth in MDA-MB-231 cells (MDA-MB-231 cells) | fold improved binding affinity to GLP compared to UNC0642 (GLP [6]) [fold] | inhibition effect against 21 PKMTs and PRMTs [7] [%] | covalent modification of G9a (MS-based analysis, in words) (G9a [4])
C=CC(=O)Nc1nc(NC2CCN(C(C)C)CC2)c2cc(OC)c(OCCCN3CCCC3)cc2n1 [Compound 1, N-(4-((1-Isopropylpiperidin-4-yl)amino)-6-methoxy-7-(3-(pyrrolidin-1-yl)propoxy)-quinazolin-2-yl)acrylamide] | reduced the H3K9me2 level in K562 cells | slightly lower potency than UNC0642 and compound 9 | – | – | – | – | – | – | – | –
C=CC(=O)Nc1cc(NC2CCN(C(C)C)CC2)c2cc(OC)c(OCCCN3CCCC3)cc2n1 [Compound 8, N-(4-((1-Isopropylpiperidin-4-yl)amino)-6-methoxy-7-(3-(pyrrolidin-1-yl)propoxy)quinolin-2-yl)acrylamide] | reduced the H3K9me2 level in K562 cells; also recorded: much better potency compared to compound 1 and slightly better potency compared to UNC0642 | effectively reduced the H3K9me2 mark in a concentration- and time-dependent manner; also recorded: improved potency compared to UNC0642 and compound 9 | more effectively inhibited G9a than GLP at all three time points | improved inhibitory activity against G9a and GLP with increased preincubation time | faster than that of the GLP–compound 8 adduct | improved inhibitory activity against G9a and GLP with increased preincubation time | more effective than compound 1 and UNC0642 in suppressing the growth of MDA-MB-231 cells | 1.3 | ≤ 50 | –
C=CC(=O)N(C)c1nc(NC2CCN(C(C)C)CC2)c2cc(OC)c(OCCCN3CCCC3)cc2n1 [Compound 6, N-(4-((1-Isopropylpiperidin-4-yl)amino)-6-methoxy-7-(3-(pyrrolidin-1-yl)propoxy)-quinazolin-2-yl)-N-methylacrylamide] | – | – | – | – | – | – | – | – | – | completely lost its ability to covalently modify G9a
CCC(=O)Nc1cc(NC2CCN(C(C)C)CC2)c2cc(OC)c(OCCCN3CCCC3)cc2n1 [Compound 9, N-(4-((1-Isopropylpiperidin-4-yl)amino)-6-methoxy-7-(3-(pyrrolidin-1-yl)propoxy)quinolin-2-yl)propionamide] | – | displayed some cellular potency as a reversible inhibitor but was not as potent as compound 8 | – | – | – | – | – | – | – | did not covalently modify G9a
